The results in this text go back to the M2OR odorant receptor database.

Conditions in all cases: stereoisomer not certain
The target of test [1] is T1, UniProt A2ATE5.
T1 sequence (whole entry): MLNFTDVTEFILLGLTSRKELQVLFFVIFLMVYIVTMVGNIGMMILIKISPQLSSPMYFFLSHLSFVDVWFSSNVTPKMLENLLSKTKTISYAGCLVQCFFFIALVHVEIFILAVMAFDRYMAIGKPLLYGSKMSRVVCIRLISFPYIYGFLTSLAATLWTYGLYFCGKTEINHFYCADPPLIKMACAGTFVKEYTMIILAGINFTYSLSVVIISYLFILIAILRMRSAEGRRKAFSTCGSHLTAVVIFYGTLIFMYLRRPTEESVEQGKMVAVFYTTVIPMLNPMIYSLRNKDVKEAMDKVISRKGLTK
Put shortly: (§1)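 Each entry records the cell line, G-protein, co-transfected protein and tags used. Methods varied with the source, often transient luciferase assays in mammalian cell lines. A receptor–molecule pair is called responsive (active) if the original authors judged its signal statistically different from baseline and non-responsive (inactive) otherwise.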

Test [2] has as its target T2, UniProt A2AVB0.
T2 sequence (whole entry): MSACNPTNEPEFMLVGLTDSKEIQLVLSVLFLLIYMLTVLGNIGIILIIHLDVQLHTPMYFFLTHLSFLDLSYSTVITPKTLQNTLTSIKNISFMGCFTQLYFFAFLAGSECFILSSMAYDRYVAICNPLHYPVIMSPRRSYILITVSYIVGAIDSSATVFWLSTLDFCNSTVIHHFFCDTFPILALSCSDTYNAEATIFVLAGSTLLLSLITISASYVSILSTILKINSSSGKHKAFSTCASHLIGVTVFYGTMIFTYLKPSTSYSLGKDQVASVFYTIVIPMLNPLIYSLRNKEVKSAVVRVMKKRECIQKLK
Summed up: as §1

Test [3] deals with T3, UniProt A2AVB5.
T3 sequence (whole entry): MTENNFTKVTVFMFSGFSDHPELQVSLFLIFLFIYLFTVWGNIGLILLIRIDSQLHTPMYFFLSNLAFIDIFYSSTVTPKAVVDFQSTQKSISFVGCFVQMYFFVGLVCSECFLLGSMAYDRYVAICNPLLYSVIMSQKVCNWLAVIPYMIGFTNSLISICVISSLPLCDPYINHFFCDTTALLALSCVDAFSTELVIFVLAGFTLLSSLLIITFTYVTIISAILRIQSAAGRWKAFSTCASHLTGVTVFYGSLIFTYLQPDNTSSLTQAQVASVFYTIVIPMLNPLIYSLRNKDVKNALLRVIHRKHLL
Summed up: as §1

Test [4] addresses T4, UniProt B2RVX8.
T4 sequence (whole entry): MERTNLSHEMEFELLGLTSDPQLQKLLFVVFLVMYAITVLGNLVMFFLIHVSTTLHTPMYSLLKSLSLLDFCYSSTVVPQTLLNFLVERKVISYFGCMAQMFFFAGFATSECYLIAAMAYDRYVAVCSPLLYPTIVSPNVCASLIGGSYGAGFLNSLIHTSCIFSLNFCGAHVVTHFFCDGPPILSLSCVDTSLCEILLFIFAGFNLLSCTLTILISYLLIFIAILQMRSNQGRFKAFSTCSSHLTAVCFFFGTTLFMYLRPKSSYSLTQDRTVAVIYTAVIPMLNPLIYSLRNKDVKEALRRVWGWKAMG
Put shortly: as §1

For test [5], the target named is T5, UniProt E9PVX1.
T5 sequence (whole entry): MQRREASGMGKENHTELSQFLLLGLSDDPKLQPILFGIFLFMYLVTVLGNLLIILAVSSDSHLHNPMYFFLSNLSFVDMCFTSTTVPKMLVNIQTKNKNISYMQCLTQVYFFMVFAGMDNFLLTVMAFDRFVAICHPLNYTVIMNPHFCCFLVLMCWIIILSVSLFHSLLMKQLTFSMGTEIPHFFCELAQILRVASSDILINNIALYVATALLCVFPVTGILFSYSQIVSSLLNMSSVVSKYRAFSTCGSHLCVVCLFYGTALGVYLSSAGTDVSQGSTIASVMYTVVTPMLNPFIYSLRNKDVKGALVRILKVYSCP
Summed up: as §1

For test [6], the target named is T6, UniProt E9PX47.
T6 sequence (whole entry): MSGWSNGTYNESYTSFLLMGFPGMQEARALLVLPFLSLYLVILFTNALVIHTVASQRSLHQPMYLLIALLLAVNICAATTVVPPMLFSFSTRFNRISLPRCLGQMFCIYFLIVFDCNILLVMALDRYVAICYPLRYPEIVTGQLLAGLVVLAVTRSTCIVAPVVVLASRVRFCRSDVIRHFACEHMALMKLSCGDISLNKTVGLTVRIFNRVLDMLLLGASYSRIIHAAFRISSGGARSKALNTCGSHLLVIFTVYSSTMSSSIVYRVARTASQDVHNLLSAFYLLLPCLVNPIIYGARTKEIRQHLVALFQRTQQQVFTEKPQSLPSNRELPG
Summed up: as §1

In test [7] the target is T7, UniProt E9PXN3.
T7 sequence (whole entry): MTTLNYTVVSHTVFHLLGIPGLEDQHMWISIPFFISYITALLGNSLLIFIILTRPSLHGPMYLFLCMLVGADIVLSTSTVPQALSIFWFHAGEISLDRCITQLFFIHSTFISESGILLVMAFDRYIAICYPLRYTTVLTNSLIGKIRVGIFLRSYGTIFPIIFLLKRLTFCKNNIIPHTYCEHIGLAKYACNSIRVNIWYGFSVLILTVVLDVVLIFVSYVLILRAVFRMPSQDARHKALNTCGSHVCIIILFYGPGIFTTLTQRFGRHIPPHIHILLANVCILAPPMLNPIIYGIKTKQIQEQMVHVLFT
Summed up:
as §1

Test [8] has as its target T8, UniProt E9PZ66.
T8 sequence (whole entry): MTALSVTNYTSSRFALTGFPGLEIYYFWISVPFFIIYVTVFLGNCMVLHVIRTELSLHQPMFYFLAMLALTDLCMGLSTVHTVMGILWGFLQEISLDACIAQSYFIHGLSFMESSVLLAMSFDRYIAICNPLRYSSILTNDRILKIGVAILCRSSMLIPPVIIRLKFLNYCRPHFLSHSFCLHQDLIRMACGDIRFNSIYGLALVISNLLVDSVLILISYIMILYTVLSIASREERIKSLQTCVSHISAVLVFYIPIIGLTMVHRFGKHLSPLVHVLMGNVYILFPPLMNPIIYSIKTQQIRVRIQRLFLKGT
Summed up:
as §1

The target of test [9] is T9, UniProt E9Q4X7.
T9 sequence (whole entry): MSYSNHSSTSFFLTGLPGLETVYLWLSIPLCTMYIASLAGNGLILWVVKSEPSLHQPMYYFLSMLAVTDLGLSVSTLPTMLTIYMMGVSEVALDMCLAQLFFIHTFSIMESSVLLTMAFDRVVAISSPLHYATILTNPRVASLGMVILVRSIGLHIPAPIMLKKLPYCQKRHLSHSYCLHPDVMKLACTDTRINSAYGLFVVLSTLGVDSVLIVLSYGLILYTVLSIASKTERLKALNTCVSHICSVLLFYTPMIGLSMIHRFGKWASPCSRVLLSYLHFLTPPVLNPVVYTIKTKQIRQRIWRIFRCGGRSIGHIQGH
Put shortly:
as §1

Test [10] concerns the target T10, UniProt E9Q546.
T10 sequence (whole entry): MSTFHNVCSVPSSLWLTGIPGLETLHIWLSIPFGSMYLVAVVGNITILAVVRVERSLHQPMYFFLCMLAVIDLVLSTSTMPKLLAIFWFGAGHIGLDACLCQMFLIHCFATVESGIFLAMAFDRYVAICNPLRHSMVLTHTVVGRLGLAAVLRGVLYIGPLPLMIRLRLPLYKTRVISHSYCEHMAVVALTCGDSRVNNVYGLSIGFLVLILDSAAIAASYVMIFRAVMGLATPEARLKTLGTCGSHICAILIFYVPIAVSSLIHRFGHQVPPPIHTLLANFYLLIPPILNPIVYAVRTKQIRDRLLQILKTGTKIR
Summed up: as §1

Test [11] deals with T11, UniProt E9Q6Z7.
T11 sequence (whole entry): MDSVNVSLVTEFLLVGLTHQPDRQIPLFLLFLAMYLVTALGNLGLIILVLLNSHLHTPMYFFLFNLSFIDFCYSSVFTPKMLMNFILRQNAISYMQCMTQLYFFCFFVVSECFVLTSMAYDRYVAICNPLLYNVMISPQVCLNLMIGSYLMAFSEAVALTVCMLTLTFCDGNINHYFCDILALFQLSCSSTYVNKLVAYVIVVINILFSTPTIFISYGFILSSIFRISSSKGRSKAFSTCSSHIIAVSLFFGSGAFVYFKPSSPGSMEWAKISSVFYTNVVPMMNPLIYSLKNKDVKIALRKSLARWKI
Put shortly:
as §1

For test [12], the target named is T12, UniProt K7N609.
T12 sequence (whole entry): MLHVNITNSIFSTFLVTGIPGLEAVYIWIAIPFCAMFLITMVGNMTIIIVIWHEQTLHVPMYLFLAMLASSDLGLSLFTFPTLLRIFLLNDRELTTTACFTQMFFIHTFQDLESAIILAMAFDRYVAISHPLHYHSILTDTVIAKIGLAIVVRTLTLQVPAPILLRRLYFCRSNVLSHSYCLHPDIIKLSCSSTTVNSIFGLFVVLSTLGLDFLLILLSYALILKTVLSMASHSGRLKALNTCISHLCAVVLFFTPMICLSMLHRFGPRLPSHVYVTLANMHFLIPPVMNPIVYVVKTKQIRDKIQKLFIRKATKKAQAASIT
Summed up:
as §1

The target in test [13] is UniProt A2AVA9. Put shortly: as §1
Test [14] concerns the target UniProt A2AVC3. Put shortly:
as §1

Test [15] deals with UniProt E9PXH6. Summed up:
as §1

Test [16] has as its target UniProt E9Q891. Summed up: as §1
In test [17] the target is UniProt K7N5T5. Summed up:
as §1

Sequence of UniProt E9PXH6 (E9PXH6 as listed by the source): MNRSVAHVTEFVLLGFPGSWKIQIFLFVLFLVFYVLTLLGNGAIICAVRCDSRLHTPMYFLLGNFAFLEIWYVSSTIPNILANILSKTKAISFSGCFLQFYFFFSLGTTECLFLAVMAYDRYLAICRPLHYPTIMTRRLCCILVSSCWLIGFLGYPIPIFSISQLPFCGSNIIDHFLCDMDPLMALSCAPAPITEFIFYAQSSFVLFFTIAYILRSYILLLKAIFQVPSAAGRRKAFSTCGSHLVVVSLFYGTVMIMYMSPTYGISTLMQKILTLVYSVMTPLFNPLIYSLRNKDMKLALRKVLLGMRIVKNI
Sequence of UniProt K7N5T5 (K7N5T5 as listed by the source): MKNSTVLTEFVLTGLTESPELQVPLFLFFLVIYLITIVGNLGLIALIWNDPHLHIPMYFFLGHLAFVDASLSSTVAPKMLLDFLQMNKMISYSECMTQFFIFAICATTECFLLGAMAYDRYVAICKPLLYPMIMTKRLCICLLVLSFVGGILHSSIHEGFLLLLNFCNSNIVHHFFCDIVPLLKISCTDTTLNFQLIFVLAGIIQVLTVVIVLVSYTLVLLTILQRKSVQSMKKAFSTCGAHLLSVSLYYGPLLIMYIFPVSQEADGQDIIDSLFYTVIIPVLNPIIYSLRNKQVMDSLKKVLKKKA
Sequence of UniProt A2AVA9 (A2AVA9 as listed by the source): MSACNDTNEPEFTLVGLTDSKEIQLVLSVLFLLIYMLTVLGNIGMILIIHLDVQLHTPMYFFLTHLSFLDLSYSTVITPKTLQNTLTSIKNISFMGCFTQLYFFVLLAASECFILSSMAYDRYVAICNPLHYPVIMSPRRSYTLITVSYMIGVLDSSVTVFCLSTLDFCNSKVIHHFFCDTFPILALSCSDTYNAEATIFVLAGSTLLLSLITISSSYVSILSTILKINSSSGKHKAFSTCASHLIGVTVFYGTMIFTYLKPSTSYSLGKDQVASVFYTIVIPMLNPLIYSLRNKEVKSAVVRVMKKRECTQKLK
Sequence of UniProt E9Q891 (E9Q891 as listed by the source): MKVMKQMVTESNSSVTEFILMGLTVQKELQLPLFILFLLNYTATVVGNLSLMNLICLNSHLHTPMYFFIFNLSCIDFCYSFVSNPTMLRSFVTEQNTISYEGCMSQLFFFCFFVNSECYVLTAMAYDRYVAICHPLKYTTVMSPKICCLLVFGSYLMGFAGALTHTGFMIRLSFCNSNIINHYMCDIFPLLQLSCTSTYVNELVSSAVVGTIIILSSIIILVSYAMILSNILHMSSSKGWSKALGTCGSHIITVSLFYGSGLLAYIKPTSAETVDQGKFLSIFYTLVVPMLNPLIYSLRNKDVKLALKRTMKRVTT
Sequence of UniProt A2AVC3 (A2AVC3 as listed by the source): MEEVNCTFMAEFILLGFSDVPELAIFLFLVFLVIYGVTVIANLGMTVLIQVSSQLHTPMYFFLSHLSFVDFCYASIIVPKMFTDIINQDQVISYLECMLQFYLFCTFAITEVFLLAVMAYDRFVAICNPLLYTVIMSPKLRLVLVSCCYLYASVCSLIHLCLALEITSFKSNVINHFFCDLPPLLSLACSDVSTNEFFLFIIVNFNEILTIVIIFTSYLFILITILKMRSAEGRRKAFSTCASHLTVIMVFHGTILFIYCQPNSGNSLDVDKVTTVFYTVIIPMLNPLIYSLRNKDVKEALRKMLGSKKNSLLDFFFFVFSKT

For the molecule `CCCCC(=O)O`, the “odorant receptor agonist call” value in test [1], in test [2], in test [3], in test [4], in test [5] and in test [6] was “inactive” throughout. The “odorant receptor agonist call” value in test [7], in test [9], in test [10], in test [11] and in test [12] was “inactive” throughout. For the same molecule, in test [8], the “odorant receptor agonist call” value is “active”.
With `O=C1CCOc2ccccc21`, the “odorant receptor agonist call” value in [1], in [2], in test [14], in test [4], in [5] and in test [8] was “inactive” throughout. The “odorant receptor agonist call” value in test [9], in [10], in [11], in [17] and in [12] was “inactive” in each case. Also, the “odorant receptor agonist call” value in [13], in test [3], in [15] and in [16] was “active” throughout.
Take `C=CCOC(=O)CCCCCC`: the “odorant receptor agonist call” value in test [1], in test [2], in test [3], in test [4], in test [5] and in test [8] was “inactive” throughout. In addition, the “odorant receptor agonist call” value in test [9], in [10], in test [11] and in test [12] was “inactive” each time.
Take `c1ccccc1`: the “odorant receptor agonist call” value in test [1], in [2], in [3], in [4], in [5] and in test [8] was “inactive” in each case. The “odorant receptor agonist call” value in test [9], in test [10], in [11] and in test [12] was “inactive” in each case.
On to `CCCCC(C)=O`, for which the “odorant receptor agonist call” value in test [1], in test [2], in test [3], in test [4], in test [5] and in [8] was “inactive” throughout. In addition, the “odorant receptor agonist call” value in [9], in [10], in test [11] and in test [12] was “inactive” each time.
